Measurements as given in ChEMBL document CHEMBL1121884, “Piperazinylquinoxalines with central serotoninmimetic activity” (1981).
Activity calls are given as the source filed them. The calls are words filed in the database; no cut-off is given here.

Experiments:
Rattus norvegicus [1] = assay: Ability to elicit head twitches in rats a response characteristic of a serotonin mimetic action in the central nervous system was measured after 3 mg/kg of ip administration; assay type: functional; conditions: route intraperitoneal
Outline: (§1)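 Female Sprague-Dawley rats (150-250 g), compound given ip in 1% methylcellulose vehicle, dose as base weight; quantal scoring of rats showing at least one head twitch during a 2-min observation beginning 30 min after dosing; usually six rats per dose level; vehicle controls run.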

Rattus norvegicus [2] = assay: Ability to elicit head twitches in rats a response characteristic of a serotonin mimetic action in the central nervous system was measured after 1.0 mg/kg of ip administration; assay type: functional; conditions: route intraperitoneal; outline: as §1
Rattus norvegicus [3] = assay: Ability to elicit head twitches in rats a response characteristic of a serotonin mimetic action in the central nervous system after 9 mg/kg of ip administration; assay type: functional; conditions: route intraperitoneal; outline: as §1
Rattus norvegicus [4] = assay: Serotonin neuronal reuptake blocking activity was determined by the antagonism of the head twitch response induced in rats with p-chloromethamphetamine (PCMA) after 9 mg/kg of ip administration; assay type: functional; conditions: route intraperitoneal
Outline: (§2)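 Female Sprague-Dawley rats (150-250 g) dosed ip with compound (1% methylcellulose vehicle, dose as base weight), then p-chloromethamphetamine 6.0 mg/kg ip 1 h later; head twitches observed 30 min after PCMA; scored as rats not twitching; usually six rats per dose; ED50 = dose antagonizing PCMA head twitch in 50% of animals, with 95% confidence limits.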

Rattus norvegicus [5] = assay: Serotonin neuronal reuptake blocking activity was determined by the antagonism of the head twitch response induced by treatment of rats with p-chloromethamphetamine (PCMA) after 1.0 mg/kg of ip administration; assay type: functional; conditions: route intraperitoneal; outline: as §2
Rattus norvegicus [6] = assay: Serotonin neuronal reuptake blocking activity was determined by the antagonism of the head twitch response induced by treatment of rats with p-chloromethamphetamine (PCMA) after 3 mg/kg of ip administration; assay type: functional; conditions: route intraperitoneal; outline: as §2
[7] = biological target: Sodium-dependent serotonin transporter (Rattus norvegicus) (UniProt P31652); assay: (§3) Serotonin neuronal reuptake blocking activity was determined by the antagonism of the head twitch response induced by treatment of rats; assay type: functional; set-up: concentration or dose not given beside the values; outline: as §2
[8] = biological target: Sodium-dependent serotonin transporter (Rattus norvegicus) (UniProt P31652); assay: as §3; assay type: functional; set-up: concentration or dose not given beside the values; outline: as §2; remark: listed apart in the source
[9] = biological target: Sodium-dependent serotonin transporter (Rattus norvegicus) (UniProt P31652); assay: Serotonin neuronal reuptake blocking activity was determined by the antagonism of the head twitch response induced in rats; assay type: functional; set-up: concentration or dose not given beside the values; outline: as §2
Rattus norvegicus [10] = assay: Ability to elicit head twitches in rats a response characteristic of a serotonin mimetic action in the central nervous system was measured after 2 mg/kg of ip administration; assay type: functional; conditions: route intraperitoneal; outline: as §1
Rattus norvegicus [11] = assay: Ability to elicit head twitches in rats a response characteristic of a serotonin mimetic action in the central nervous system after 6 mg/kg of ip administration; assay type: functional; conditions: route intraperitoneal; outline: as §1
Rattus norvegicus [12] = assay: Ability to elicit head twitches in rats a response characteristic of a serotonin mimetic action in the central nervous system was measured after 0.67 mg/kg of ip administration; assay type: functional; conditions: route intraperitoneal; outline: as §1
[13] = biological target: T1, Serotonin (5-HT) receptor (Rattus norvegicus) (UniProt P35563+P35365+P32305+P31388+Q9JJ16+P28564+P30994+Q62758+P08909+P14842+P30940+P35364+P19327+P28565); assay: (§4) Ability to elicit head twitches in rats (a serotonin mimetic response); assay type: functional; set-up: concentration or dose not given beside the values; outline: as §1
[14] = biological target: T1, Serotonin (5-HT) receptor (Rattus norvegicus); assay: as §4; assay type: functional; set-up: concentration or dose not given beside the values; outline: as §1; remark: listed apart in the source
[15] = biological target: T1, Serotonin (5-HT) receptor (Rattus norvegicus); assay: as §4; assay type: functional; set-up: concentration or dose not given beside the values; outline: as §1; remark: listed apart in the source
Rattus norvegicus [16] = species on record: Rattus norvegicus; assay: ED50 value expresses the inhibition of serotonin reuptake in rat.; assay type: functional; outline: as §2
Rattus norvegicus [17] = assay: Serotonin neuronal reuptake blocking activity was determined by the antagonism of the head twitch response induced in rats with p-chloromethamphetamine (PCMA) after 40 mg/kg of ip administration; Animals succumbed; assay type: functional, organism-based; set-up: dose 40 mg/kg; outline: as §2
Rattus norvegicus [18] = assay: Ability to elicit head twitches in rats a response characteristic of a serotonin mimetic action in the central nervous system after 40 mg/kg of ip administration; Animals succumbed; assay type: functional, organism-based; set-up: dose 40 mg/kg; outline: as §1
Rattus norvegicus [19] = assay: Serotonin neuronal reuptake blocking activity was determined by the antagonism of the head twitch response induced by treatment of rats with p-chloromethamphetamine (PCMA) after 1 mg/kg of ip administration; assay type: functional; conditions: route intraperitoneal; outline: as §2
Rattus norvegicus [20] = assay: Ability to elicit head twitches in rats a response characteristic of a serotonin mimetic action in the central nervous system was measured after 1 mg/kg of ip administration; assay type: functional; conditions: route intraperitoneal; outline: as §1
Rattus norvegicus [21] = assay: Serotonin neuronal reuptake blocking activity was determined by the antagonism of the head twitch response induced in rats with p-chloromethamphetamine (PCMA) after 6 mg/kg of ip administration; assay type: functional; conditions: route intraperitoneal; outline: as §2
Rattus norvegicus [22] = assay: Serotonin neuronal reuptake blocking activity was determined by the antagonism of the head twitch response induced by treatment of rats with p-chloromethamphetamine (PCMA) after 0.67 mg/kg of ip administration; assay type: functional; conditions: route intraperitoneal; outline: as §2
Rattus norvegicus [23] = assay: Serotonin neuronal reuptake blocking activity was determined by the antagonism of the head twitch response induced by treatment of rats with p-chloromethamphetamine (PCMA) after 2 mg/kg of ip administration; assay type: functional; conditions: route intraperitoneal; outline: as §2

Chain of Sodium-dependent serotonin transporter (Rattus norvegicus) (P31652 whole entry): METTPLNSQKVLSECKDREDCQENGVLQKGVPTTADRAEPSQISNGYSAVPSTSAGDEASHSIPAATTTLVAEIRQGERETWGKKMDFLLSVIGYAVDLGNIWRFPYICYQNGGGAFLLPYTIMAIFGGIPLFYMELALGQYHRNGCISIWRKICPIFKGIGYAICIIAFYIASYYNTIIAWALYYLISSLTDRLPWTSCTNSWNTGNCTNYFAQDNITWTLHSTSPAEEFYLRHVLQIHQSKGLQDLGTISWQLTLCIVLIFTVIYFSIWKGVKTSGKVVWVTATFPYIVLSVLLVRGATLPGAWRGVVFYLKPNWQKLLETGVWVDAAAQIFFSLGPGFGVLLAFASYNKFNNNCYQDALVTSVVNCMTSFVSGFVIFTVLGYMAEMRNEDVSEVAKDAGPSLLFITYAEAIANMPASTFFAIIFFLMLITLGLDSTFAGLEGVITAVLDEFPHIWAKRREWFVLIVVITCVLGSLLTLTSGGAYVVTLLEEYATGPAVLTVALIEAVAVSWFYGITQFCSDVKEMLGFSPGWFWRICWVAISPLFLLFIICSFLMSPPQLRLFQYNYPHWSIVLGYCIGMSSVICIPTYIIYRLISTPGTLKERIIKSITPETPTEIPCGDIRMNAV

Row | Structure (SMILES) | PCMA antagonism [7] | PCMA antagonism [8] | PCMA antagonism [9] | Activity [13] | Activity [14] | Activity [15] | further results
1 | Cn1c(=O)c(N2CCNCC2)nc2ccccc21 | – | – | – | – | – | – | Activity (Rattus norvegicus [1]): 3; Activity (Rattus norvegicus [2]): 1; Activity (Rattus norvegicus [3]): 5; PCMA antagonism (Rattus norvegicus [4]): 0; PCMA antagonism (Rattus norvegicus [5]): 1; PCMA antagonism (Rattus norvegicus [6]): 2
2 | Fc1ccc2nc(N3CCNCC3)cnc2c1 | 2 | 2 | 4 | – | – | – | Activity (Rattus norvegicus [10]): 4; Activity (Rattus norvegicus [11]): 5; Activity (Rattus norvegicus [12]): 4
3 | CN1CCN(c2nc3ccc(S(N)(=O)=O)cc3nc2Cl)CC1 | 2 | 2 | 2 | 4 | 1 | 3 | –
4 | O=C(O)C1CN(c2cnc3ccccc3n2)CCN1 (centres undefined) | 0 | 0 | 0 | 0 | 1 | 2 | –
5 | O=C1CN(c2cnc3ccccc3n2)CCN1 | – | – | – | 3 | 0 | 0 | –
6 | [O-][n+]1cc(N2CCNCC2)nc2ccccc21 | – | – | – | – | 6 | 6 | –
7 | O=[N+]([O-])c1ccc2nc(N3CCNCC3)cnc2c1 | 6 | 5 | 5 | 2 | 2 | 4 | –
8 | Oc1nc2ccccc2nc1N1CCNCC1 | – | – | 1 | 0 | 6 | 2 | –
9 | CN(C)CCCN1c2ccccc2CCc2ccc(Cl)cc21 [CLOMIPRAMINE] | – | – | – | – | – | – | ED50 (Rattus norvegicus [16]): 2 mg/kg
10 | c1ccc2nc(N3CCNCC3)cnc2c1 | 2 | 2 | – | – | 12 | 9 | PCMA antagonism (Rattus norvegicus [17]): Active; Activity (Rattus norvegicus [18]): Active
11 | CN1CCN(c2nc3ccccc3nc2O)CC1 | 0 | 1 | 0 | 6 | 0 | 0 | –
12 | COc1ccc2nc(N3CCNCC3)cnc2c1 | 5 | 3 | – | – | 1 | 1 | Activity (Rattus norvegicus [18]): Active
13 | Clc1ccc2nc(N3CCNCC3)c(Sc3ccccc3)nc2c1 | 2 | 1 | 1 | 0 | 1 | 1 | –
14 | Fc1cccc2nc(N3CCNCC3)cnc12 | – | – | – | – | 6 | 6 | –
15 | CN1CCN(c2cnc3cc(Cl)ccc3n2)CC1.Cl | – | – | – | – | – | – | Activity (Rattus norvegicus [1]): 1; Activity (Rattus norvegicus [2]): 0; Activity (Rattus norvegicus [3]): 1; PCMA antagonism (Rattus norvegicus [4]): 4; PCMA antagonism (Rattus norvegicus [6]): 2; PCMA antagonism (Rattus norvegicus [19]): 2
16 | Cc1cccc2nc(N3CCNCC3)cnc12.Cl | – | – | – | – | – | – | Activity (Rattus norvegicus [1]): 4; Activity (Rattus norvegicus [3]): 5; PCMA antagonism (Rattus norvegicus [4]): 1; Activity (Rattus norvegicus [20]): 0; PCMA antagonism (Rattus norvegicus [6]): 1; PCMA antagonism (Rattus norvegicus [19]): 0
17 | COc1ccc2ncc(N3CCNCC3)nc2c1 | – | – | – | – | – | – | Activity (Rattus norvegicus [10]): 5; Activity (Rattus norvegicus [11]): 6; Activity (Rattus norvegicus [12]): 1
18 | COc1cccc2nc(N3CCNCC3)cnc12 | 1 | 0 | 2 | 3 | 2 | 1 | –
19 | Brc1ccc2nc(N3CCNCC3)cnc2c1.Cl | – | – | – | – | – | – | PCMA antagonism (Rattus norvegicus [21]): 2; Activity (Rattus norvegicus [10]): 4; PCMA antagonism (Rattus norvegicus [22]): 2; PCMA antagonism (Rattus norvegicus [23]): 3; Activity (Rattus norvegicus [11]): 2; Activity (Rattus norvegicus [12]): 0
20 | CS(=O)(=O)c1ccc2nc(N3CCNCC3)cnc2c1 | – | – | – | – | – | – | PCMA antagonism (Rattus norvegicus [21]): 0; Activity (Rattus norvegicus [10]): 1; PCMA antagonism (Rattus norvegicus [22]): 2; PCMA antagonism (Rattus norvegicus [23]): 0; Activity (Rattus norvegicus [11]): 2; Activity (Rattus norvegicus [12]): 0
21 | Clc1cc2ncc(N3CCNCC3)nc2cc1Cl | 4 | 1 | 3 | 1 | 2 | 0 | –
22 | Fc1cccc2ncc(N3CCNCC3)nc12 | 1 | 0 | – | – | 6 | 1 | PCMA antagonism (Rattus norvegicus [17]): Active; Activity (Rattus norvegicus [18]): Active
23 | Cl.ON1CCN(c2cnc3ccccc3n2)CC1 | – | – | – | – | – | – | Activity (Rattus norvegicus [1]): 2; Activity (Rattus norvegicus [3]): 4; Activity (Rattus norvegicus [20]): 2
24 | Nc1nc2ccccc2nc1N1CCNCC1 | 1 | 1 | 0 | 6 | 3 | 2 | –
25 | Oc1ccc2nc(N3CCNCC3)cnc2c1 | 0 | – | 2 | 1 | 0 | 0 | –
26 | CC(=O)N1CCN(c2cnc3cc(Cl)ccc3n2)CC1 | 1 | 0 | 0 | 1 | 2 | 2 | –
27 | Cl.Clc1ccc2nc(N3CCNCC3)cnc2c1 | 6 | 4 | 6 | 2 | 0 | 1 | ED50 (Rattus norvegicus [16]; Rattus norvegicus): 0.5 mg/kg
28 | CN(C)CCn1c(=O)c(N2CCNCC2)nc2ccccc21 | 0 | 2 | 0 | 1 | 0 | 1 | –
29 | Clc1ccc2ncc(N3CCNCC3)nc2c1 | – | – | – | – | – | – | Activity (Rattus norvegicus [1]): 1; Activity (Rattus norvegicus [2]): 0; Activity (Rattus norvegicus [3]): 3; PCMA antagonism (Rattus norvegicus [4]): 5; PCMA antagonism (Rattus norvegicus [5]): 1; PCMA antagonism (Rattus norvegicus [6]): 3
